Values after ≈ are worked out from the molar mass of the structure shown.
Columns and labels:
HepG2 [1] = test: Cytotoxicity against human HepG2 cells assessed as cell growth inhibition at 20 ug/ml after 72 hrs by MTT assay; format: functional; settings: HepG2, 72 h, read-out: GI
[2] = test system: MCF-7, HepG2, BGC-823, HeLa, A549 cancer cell lines (Homo sapiens); test: Cytotoxicity against human MCF-7, HepG2, BGC-823, HeLa and A549 cells assessed as cell growth inhibition at 20 ug/ml after 72 hrs by MTT assay; settings: read-out: GI
[3] = Cytotoxicity against human BCG823 cells assessed as cell growth inhibition after 72 hrs by MTT assay; format: functional, cell-based; settings: BCG823, 72 h
Outline: (§1)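 MTT growth assay in human cancer lines (MCF-7, HepG2, BGC-823, HeLa, A549), 72 h after treatment; 5-fluorouracil as reference. IC50 (μg/mL) taken as concentration giving 50% growth inhibition versus untreated control.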

A549 [4] = test: Cytotoxicity against human A549 cells assessed as cell growth inhibition at 20 ug/ml after 72 hrs by MTT assay; format: functional; settings: A549, 72 h, read-out: GI
[5] = Cytotoxicity against human BCG823 cells assessed as cell growth inhibition at 20 ug/ml after 72 hrs by MTT assay; format: functional; settings: BCG823, 72 h, read-out: GI
HepG2 [6] = test: Cytotoxicity against human HepG2 cells assessed as cell growth inhibition after 72 hrs by MTT assay; format: functional, cell-based; settings: HepG2, 72 h; outline: as §1
MCF7 [7] = test: Cytotoxicity against human MCF7 cells assessed as cell growth inhibition after 72 hrs by MTT assay; format: functional, cell-based; settings: MCF7, 72 h; outline: as §1
HeLa [8] = test: Cytotoxicity against human HeLa cells assessed as cell growth inhibition after 72 hrs by MTT assay; format: functional, cell-based; outline: as §1
HeLa [9] = test: Cytotoxicity against human HeLa cells assessed as cell growth inhibition at 20 ug/ml after 72 hrs by MTT assay; format: functional; settings: read-out: GI
A549 [10] = test: Cytotoxicity against human A549 cells assessed as cell growth inhibition after 72 hrs by MTT assay; format: functional, cell-based; settings: A549, 72 h; outline: as §1
MCF7 [11] = test: Cytotoxicity against human MCF7 cells assessed as cell growth inhibition at 20 ug/ml after 72 hrs by MTT assay; format: functional; settings: MCF7, 72 h, read-out: GI
[12] = Cytotoxicity against human HL7702 cells assessed as cell growth inhibition after 72 hrs by MTT assay; format: cell-based; settings: L02, 72 h
HepG2 [13] = test: Induction of apoptosis in human HepG2 cells assessed as early apoptotic cells at 3.64 ug/ml after 24 to 48 hrs by Annexin V-FITC/propidium iodide staining based flow cytometry (reference value: 2.5 %); format: functional
HepG2 [14] = test: Induction of apoptosis in human HepG2 cells assessed as late apoptotic cells at 1.82 ug/ml after 24 to 48 hrs by Annexin V-FITC/propidium iodide staining based flow cytometry (reference value: 0.1 %); format: functional
HepG2 [15] = test: Induction of apoptosis in human HepG2 cells assessed as viable cells at 3.64 ug/ml after 24 to 48 hrs by Annexin V-FITC/propidium iodide staining based flow cytometry (reference value: 95.6 %); format: functional; settings: read-out: Activity
HepG2 [16] = test: Induction of apoptosis in human HepG2 cells assessed as late apoptotic cells at 3.64 ug/ml after 24 to 48 hrs by Annexin V-FITC/propidium iodide staining based flow cytometry (reference value: 0.1 %); format: functional
HepG2 [17] = test: Induction of apoptosis in human HepG2 cells assessed as early apoptotic cells at 1.82 ug/ml after 24 to 48 hrs by Annexin V-FITC/propidium iodide staining based flow cytometry (reference value: 2.5 %); format: functional
HepG2 [18] = test: Induction of apoptosis in human HepG2 cells assessed as necrotic cells at 3.64 ug/ml after 24 to 48 hrs by Annexin V-FITC/propidium iodide staining based flow cytometry (reference value: 1.8 %); format: functional
HepG2 [19] = test: Induction of apoptosis in human HepG2 cells assessed as viable cells at 1.82 ug/ml after 24 to 48 hrs by Annexin V-FITC/propidium iodide staining based flow cytometry (reference value: 95.6 %); format: functional; settings: read-out: Activity
HepG2 [20] = test: Induction of apoptosis in human HepG2 cells assessed as necrotic cells at 1.82 ug/ml after 24 to 48 hrs by Annexin V-FITC/propidium iodide staining based flow cytometry (reference value: 1.8 %); format: functional

Row | SMILES | inhibition of growth at 20 µg/mL (HepG2 [1]) [%] | inhibition at 72 h, 20 ug/ml [2] [%] | IC50 [3] [µg/mL] | inhibition of growth at 20 µg/mL (A549 [4]) [%] | inhibition of growth at 20 µg/mL [5] [%] | IC50 (HepG2 [6]) [µg/mL] | IC50 (MCF7 [7]) [µg/mL] | IC50 (HeLa [8]) [µg/mL] | inhibition of growth at 20 µg/mL (HeLa [9]) [%] | IC50 (A549 [10]) [µg/mL] | inhibition of growth at 20 µg/mL (MCF7 [11]) [%] | IC50 [12] [µg/mL] | Activity (HepG2 [13]) [%] | Activity (HepG2 [14]) [%] | viability at 3.64 µg/mL (HepG2 [15]) [%] | Activity (HepG2 [16]) [%] | Activity (HepG2 [17]) [%] | Activity (HepG2 [18]) [%] | viability at 1.82 µg/mL (HepG2 [19]) [%] | Activity (HepG2 [20]) [%]
1 | CNc1nc(C)c(C(=O)N/N=C/c2cccc(C(F)(F)F)c2)s1 | < 30 | < 30 | > 100 | < 30 | < 30 | > 100 | > 100 | > 100 | < 30 | > 100 | < 30 |  |  |  |  |  |  |  |  | 
2 | O=c1[nH]cc(F)c(=O)[nH]1 [FLUOROURACIL] |  |  | 10.9 (≈ 83.7 µM) |  |  |  | 10.8 (≈ 83 µM) | 10.7 (≈ 82.4 µM) |  | 10.5 (≈ 80.7 µM) |  | 14.5 (≈ 112 µM) |  |  |  |  |  |  |  | 
3 | CN(C(=O)NC(=O)c1ccc(C(F)(F)F)cc1)c1nc(C(F)(F)F)c(C(=O)N/N=C/c2ccccc2C(F)(F)F)s1 |  |  | 2.53 (≈ 4.14 µM) |  |  | 3.64 (≈ 5.95 µM) | 2.21 (≈ 3.61 µM) | 3.76 (≈ 6.15 µM) |  | 6.68 (≈ 10.9 µM) |  | 12.4 (≈ 20.3 µM) | 18.6 | 0.4 | 77.9 | 0.3 | 7.8 | 3.2 | 91.5 | 0.3
4 | CNc1nc(C(F)(F)F)c(C(=O)N/N=C/c2ccccc2C(F)(F)F)s1 | < 30 | < 30 | > 100 | < 30 | < 30 | > 100 | > 100 | > 100 | < 30 | > 100 | < 30 |  |  |  |  |  |  |  |  | 
5 | CN(C(=O)NC(=O)c1ccc(C(F)(F)F)cc1)c1nc(C(F)(F)F)c(C(=O)N/N=C/c2cccc(C(F)(F)F)c2)s1 |  |  | 1.84 (≈ 3.01 µM) |  |  | 7.95 (≈ 13 µM) | 8.95 (≈ 14.6 µM) | 6.2 (≈ 10.1 µM) |  | 6.66 (≈ 10.9 µM) |  | 18 (≈ 29.4 µM) |  |  |  |  |  |  |  | 
6 | CN(C(=O)NC(=O)c1ccc(F)c(F)c1)c1nc(C(F)(F)F)c(C(=O)N/N=C/c2cc(C(F)(F)F)cc(C(F)(F)F)c2)s1 |  |  | 3.51 (≈ 5.42 µM) |  |  | 5.47 (≈ 8.45 µM) | 2.61 (≈ 4.03 µM) | 4.45 (≈ 6.87 µM) |  | 5.47 (≈ 8.45 µM) |  | 20.1 (≈ 31 µM) |  |  |  |  |  |  |  | 
7 | CN(C(=O)NC(=O)c1ccc(F)c(F)c1)c1nc(C(F)(F)F)c(C(=O)N/N=C/c2ccc(C(F)(F)F)cc2)s1 |  |  | 3.85 (≈ 6.64 µM) |  |  | 6.26 (≈ 10.8 µM) | 5.93 (≈ 10.2 µM) | 5.1 (≈ 8.8 µM) |  | 6.07 (≈ 10.5 µM) |  | 13.2 (≈ 22.9 µM) |  |  |  |  |  |  |  | 
8 | CNc1nc(C)c(C(=O)N/N=C/c2ccc(C(F)(F)F)cc2)s1 | < 30 | < 30 | > 100 | < 30 | < 30 | > 100 | > 100 | > 100 | < 30 | > 100 | < 30 |  |  |  |  |  |  |  |  | 
9 | CNc1nc(C)c(C(=O)N/N=C/c2ccccc2C(F)(F)F)s1 | < 30 | < 30 | > 100 | < 30 | < 30 | > 100 | > 100 | > 100 | < 30 | > 100 | < 30 |  |  |  |  |  |  |  |  | 
10 | CNc1nc(C(F)(F)F)c(C(=O)N/N=C/c2cccc(C(F)(F)F)c2)s1 | < 30 | < 30 | > 100 | < 30 | < 30 | > 100 | > 100 | > 100 | < 30 | > 100 | < 30 |  |  |  |  |  |  |  |  | 
11 | CN(C(=O)NC(=O)c1ccc(F)c(F)c1)c1nc(C(F)(F)F)c(C(=O)N/N=C/c2cccc(C(F)(F)F)c2)s1 |  |  | 4.46 (≈ 7.7 µM) |  |  | 5.6 (≈ 9.66 µM) | 4.15 (≈ 7.16 µM) | 4.21 (≈ 7.27 µM) |  | 6.52 (≈ 11.3 µM) |  | 23.5 (≈ 40.5 µM) |  |  |  |  |  |  |  | 
12 | CNc1nc(C(F)(F)F)c(C(=O)N/N=C/c2ccc(C(F)(F)F)cc2)s1 | < 30 | < 30 | > 100 | < 30 | < 30 | > 100 | > 100 | > 100 | < 30 | > 100 | < 30 |  |  |  |  |  |  |  |  | 
13 | CNc1nc(C)c(C(=O)N/N=C/c2cc(C(F)(F)F)cc(C(F)(F)F)c2)s1 | < 30 | < 30 | > 100 | < 30 | < 30 | > 100 | > 100 | > 100 | < 30 | > 100 | < 30 |  |  |  |  |  |  |  |  | 
14 | CNc1nc(C(F)(F)F)c(C(=O)N/N=C/c2cc(C(F)(F)F)cc(C(F)(F)F)c2)s1 | < 30 | < 30 | > 100 | < 30 | < 30 | > 100 | > 100 | > 100 | < 30 | > 100 | < 30 |  |  |  |  |  |  |  |  | 

— ChEMBL document CHEMBL3813688, “Synthesis, antitumor activity and mechanism of action of novel 1,3-thiazole derivatives containing hydrazide-hydrazone and carboxamide moiety” (Bioorg Med Chem Lett, 2016)
